Screening results: PubChem, Sanford-Burnham Center for Chemical Genomics
Scp-1 inhibitor: blocks human Scp-1 phosphatase activity | 340,000 tested, 0.88% active | Q9GZU7 | inhibition, % at 20 µM | AID 493091 | Recombinant Scp1, phosphopeptide, malachite green phosphate absorbance;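 active = inhibition above about 50% at 20 µM, limit read from the data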;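 note: plate controls were DMSO wells with enzyme for no effect and wells lacking enzyme for full effect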
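Material – SCP-1 phosphatase catalytic domain, residues 76-261 · Buffer or medium – Acidic Tris acetate buffer with magnesium and detergent · Also added – Phospho 17-mer peptide substrate · Compound – single 20 µM dose, 1% DMSO · Times – 45 min room-temperature reaction, 5 min colour, 30 min stabiliser · Technique – Phosphate-binding colour reagent, absorbance read at 630 nm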
STEP inh: STEP (human) phosphatase inhibition. P54829. AID 588621. 360,000 tested, 0.25% active. inhibition, % at 20 µM. recombinant STEP, OMFP fluorogenic substrate, fluorescence;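 active = inhibition at 20 µM, scaled per plate between control wells, above about 37%, limit read from the data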;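 note: 0% = DMSO with enzyme and substrate and 100% = substrate only without enzyme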
Target sequence (P54829 whole entry, looked up): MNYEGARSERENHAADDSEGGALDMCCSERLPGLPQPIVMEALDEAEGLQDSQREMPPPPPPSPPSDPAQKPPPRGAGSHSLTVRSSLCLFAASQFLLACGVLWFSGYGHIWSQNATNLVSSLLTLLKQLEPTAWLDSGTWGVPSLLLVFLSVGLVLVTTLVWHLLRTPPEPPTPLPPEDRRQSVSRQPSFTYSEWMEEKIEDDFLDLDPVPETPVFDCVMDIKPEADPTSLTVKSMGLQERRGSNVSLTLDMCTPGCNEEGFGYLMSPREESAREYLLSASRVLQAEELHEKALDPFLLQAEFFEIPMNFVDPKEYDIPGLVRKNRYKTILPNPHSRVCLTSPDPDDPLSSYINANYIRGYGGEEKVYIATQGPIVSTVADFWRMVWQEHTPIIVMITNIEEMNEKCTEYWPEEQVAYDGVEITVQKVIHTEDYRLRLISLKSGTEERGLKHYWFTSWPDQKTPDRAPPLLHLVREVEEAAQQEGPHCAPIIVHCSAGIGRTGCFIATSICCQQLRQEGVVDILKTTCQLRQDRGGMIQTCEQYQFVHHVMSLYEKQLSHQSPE
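Material: STEP (striatal-enriched tyrosine phosphatase) enzyme, cell-free; Compound dosing: 20 µM single dose in 1% DMSO; Technique: fluorescence read at 480 nm ex / 540 nm em; Times: reaction 20 min, ambient temperature; Medium: 50 mM Bis-Tris pH 6.0 with 2.5 mM DTT and 0.005% Tween 20; Also added: OMFP at 25 µM.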
LMPTP inh: LMPTP (human) inhibition; P24666; recombinant LMPTP-A, OMFP fluorogenic substrate, fluorescence intensity; inhibition, % at 20 µM; 360,000 tested, 0.22% active; AID 651560;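 active = compounds that cut the enzyme signal by at least half of the control window in the single-dose screen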;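 note: plate controls were DMSO wells with enzyme plus substrate for no effect and substrate without enzyme for full effect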
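Assay system: LMPTP-A enzyme. Input: 0.625 nM LMPTP-A final. Probe or stimulus: 400 µM OMFP. Compound dosing: single 20 µM dose. Schedule: 50 min dark incubation at room temperature. Detection: fluorescence intensity of OMFP turnover product. Read-out: percent inhibition versus substrate-only and uninhibited controls. Benchmarks: no-enzyme low control, uninhibited high control.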
DNMT1 block: DNMT1 (human) enzyme inhibition; DNMT1 molecular beacon, Hinp1I cleavage, fluorescence; inhibition (reported as % activation of signal), % at 10 µM; 360,000 tested, 0.83% active; AID 588458; in the data active = inhibition above about 50%
SUMO1 PPI mod: alters human SUMO1 binding to SIM partners. AID 602429. 360,000 tested, 0.33% active. P63165. SUMO1 binding to a labelled peptide, TR-FRET, 1 h. inhibition, % at 20 µM; in the data active = inhibition above about 37%
Target sequence (P63165 whole entry, looked up): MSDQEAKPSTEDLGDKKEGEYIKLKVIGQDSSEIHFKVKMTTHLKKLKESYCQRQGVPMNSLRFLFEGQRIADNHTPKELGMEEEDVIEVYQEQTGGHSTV
Scp1 confirm: Scp-1 (human) inhibition, single-dose confirmed | AID 540281 | recombinant SCP-1 catalytic domain, phosphate release, malachite green absorbance | inhibition, % at 20 µM | shares compounds with Scp-1 inhibitor | 2,500 tested, 61% active;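 note: plate controls were DMSO with enzyme for no effect and buffer wells lacking enzyme for full effect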
MG interference: counter-screen for Scp-1 inhibitors: colorimetric interference; AID 540313; 2,500 tested, under 10 active; Colorimetric interference counterscreen, malachite green absorbance 630 nm; shares compounds with Scp-1 inhibitor; apparent inhibition (interference), % at 20 µM;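 note: compounds added after enzyme reaction finished so only phosphate colour detection is probed; plate controls were DMSO wells with completed Scp-1 reaction for no effect and substrate wells lacking enzyme for full effect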
Scp1 DSF: binds human Scp-1, shifting its melting temperature. shares compounds with Scp-1 inhibitor. Recombinant SCP1, Sypro Orange thermal shift Tm. thermal shift relative to vanadate control, % at 40 µM. 1,500 tested, 25% active. AID 540329;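 active = substances whose mean melting-temperature shift, as a percentage of the reference inhibitor's shift, reaches about 5.3%, limit read from the data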;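 note: 0% = Tm of DMSO wells and 100% = Tm with sodium orthovanadate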
Starred values were filed as active, the others as inactive; · = no result given. Rows were chosen to be rich in hits. Some 1.7% of all compounds tested hit in one or more screens of this group.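 Rule for the calls, unless noted: active = inhibition of at least 30% at 20 µM; inactive = the rest.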

SMILES	Scp-1 inhibitor	STEP inh	LMPTP inh	DNMT1 block	SUMO1 PPI mod	Scp1 confirm	MG interference	others
Fc1ccc(Oc2ccnc(Cl)n2)c(Cl)c1	51*	·	·	·	·	-6	-9
CC1CCN(C(=O)COC(=O)/C=C/c2ccco2)CC1	65*	10	2	38	-12	25	-17
CCCCN(C(=O)c1cnccn1)c1c(N)n(CCC)c(=O)[nH]c1=O	99*	1	1	-3	-1	-7	-7
CC1(c2nc3ccccc3[nH]2)c2ccccc2C(=O)N1Cc1ccccc1 (stereo unspecified)	·	·	1	·	0	·	·
COc1ccc(C(=O)NCC(c2ccco2)N(C)C)cc1S(=O)(=O)NCc1ccc(Cl)cc1 (stereo unspecified)	-6	2	-3	2	-3	·	·
COc1ccccc1-c1sc2cc3c(cc2c1C#CC1(O)CCCCC1)OCO3	56*	-2	2	-23	-2	-14	-20
CCn1cc(C(=O)NCc2ccc3c(c2)OCO3)c(=O)c2cc(F)c(N3CCN(C(=O)c4ccco4)CC3)cc21	9	5	53*	-16	8	·	·
O=C(COC(=O)c1ccccc1O)NCc1ccc2c(c1)OCO2	-5	-3	-1	5	0	·	·
CCC(Cc1ccccc1)NS(=O)(=O)c1ccc2c(c1)NC(=O)C(C)S2 (stereo unspecified)	-9	1	2	-4	7	·	·
CCNC(=O)C1(C)CCCN(C(=O)c2sccc2C)C1 (stereo unspecified)	·	-3	-2	-3	-1	·	·
COc1ccc(CCN=C(C)c2cc(C)c(C)cc2O)cc1OC	-9	2	-1	1	1	·	·
CCc1nnc(N2C(=N)SCC2=O)s1	-2	-3	-2	3	3	·	·
O=C1CCCN1CC(O)CS(=O)(=O)Cc1ccc(Cl)cc1 (stereo unspecified)	-7	-1	-2	1	2	0	-3
COc1ccc(-c2nc(CSCC(=O)NCCCN3CCCC3=O)c(C)o2)cc1OC	-4	-2	0	4	5	·	·
Cc1cc(C(=O)N/N=C/c2cc(Br)ccc2OC(=O)c2ccccc2Cl)n[nH]1	-7	5	6	30	2	·	·
O=C(CCN1C(=O)C2C3C=CC(C3)C2C1=O)NCc1cccnc1 (stereo unspecified)	60*	-2	0	2	0	-11	-15
C[C@H](CCC(=O)O)[C@H]1CC[C@H]2[C@@H]3CC[C@@H]4C[C@H](O)CC[C@]4(C)[C@H]3CC[C@]12C	58*	0	2	3	23	56*	-22	Scp1 DSF=-15
O=C(O)CCCC(=O)Nc1ccc(Cl)cc1	-1	0	1	1	13	·	·
CN(C)NC1=CC(=[N+]2CCCC2)CC(C)(C)C1	-3	-1	-1	2	-2	·	·
N#Cc1cccc(NC(=O)CSc2sc3c(O)cc(=O)[nH]c3c2C#N)c1	50*	13	70*	46	24	22	-4
Cn1ncc(Br)c1C(=O)N/N=C/c1cccc(OC2CSC2)c1	-2	-2	-1	-3	-10	·	·
Cc1cccc2cc3c(N)c(C#N)sc3nc12	-8	-4	3	-5	-8	·	·
O=C(O)c1ccc2c(=O)n3c(nc2c1)/C(=C/c1ccc(Cl)c(Cl)c1)CC3	55*	7	0	7	-1	12	-8
CCc1nc2c(OCc3ccc(F)c(F)c3)cccn2c1N(C)C(=O)c1ccc(C)cc1	·	5	2	-3	2	·	·
Cc1ccc(/C=N/NC(=O)c2ccc3ccccc3c2)s1	16	4	2	5	-20	·	·
SMILES	Scp-1 inhibitor	STEP inh	LMPTP inh	DNMT1 block	SUMO1 PPI mod	Scp1 confirm	MG interference	others
COc1ccc(OC)c(NC(=O)CCn2ccnc2)c1	-8	-2	1	0	1	·	·
CCOC(=O)C1CCCN(C(=O)c2ccc(CS(=O)(=O)c3ccc(C)cc3)o2)C1 (stereo unspecified)	57*	1	0	46	5	55*	-11	Scp1 DSF=5
O=C(Nc1cccc(O)c1)c1noc2c1CCCCC2	-6	-5	-2	8	2	·	·
CN(C)c1ccc(C(C(=O)NCc2ccccc2)N(Cc2cccnc2)C(=O)c2snc(C(N)=O)c2N)cc1 (stereo unspecified)	-6	-2	-1	2	-15	·	·
CC(C)C[C@@H](CN1C(=O)C(=O)NC[C@@H]1CC(C)C)NC(=O)Cc1ccccc1	-3	1	0	2	4	-8	-8
CC1(C(=O)NS(=O)(=O)c2ccc3c(c2)CCO3)CCN1C(=O)c1ccccc1CCc1ccccc1 (stereo unspecified)	·	-6	-1	-4	1	·	·
C[C@H](O)[C@@]1(O)CC[C@H]2[C@@H]3CC[C@@H]4C[C@H](O)CC[C@]4(C)[C@H]3CC[C@@]21C	-4	-6	0	-2	7	·	·
Cc1cccc(OCC(=O)Nc2ccncc2)c1C	53*	-3	-2	2	-2	-21	-16
CC(=O)OCC[n+]1c(C)n(-c2ccccc2)c2ccc(Cl)cc21	90*	-1	-2	2	-3	-9	-13
C[N+]1(CC2COC3(CCCCC3)O2)CCCC1 (stereo unspecified)	61*	-3	-2	-1	-2	0	-2
Cc1cccc(OCCOCCN2CCNCC2)c1C	0	-2	-3	17	-2	·	·
Cc1ccc(S(C)(=O)=O)cc1C(=O)N1CC(C(N)=O)Oc2ccccc21 (stereo unspecified)	-2	2	1	3	-3	·	·
CC(=O)COc1coc(CN2CCN(c3ccc(F)cc3)CC2)cc1=O	51*	-3	0	-1	3	-6	-8
C[C@H](CO)N1C[C@H](C)[C@@H](CN(C)S(=O)(=O)c2ccccc2F)Oc2ncc(C#Cc3cccnc3)cc2C1=O	·	-2	-2	3	1	·	·
